# Compound activity from PubChem.
# Rows were chosen to be rich in hits. Some 1.8% of all compounds tested hit in one or more screens of this group.
# MBD2 inh = inhibitors of MBD2 binding to methylated DNA, primary screen, biochemical, TR-FRET, DNA-binding domain, human | actives 0.31% (n = 370,000) | inhibition, % at 4.4 µM | AID 686964, 2013 | MBD2 binding to methylated oligonucleotide; in the data active = inhibition above about 13%
# UHRF1 MBD2 ctr = UHRF1 methylated DNA binding inhibitors, primary screen, counter-screen for MBD2 inhibitor project, biochemical, TR-FRET, human UHRF1, single concentration; AID 687016, 2013; inhibition, % at 4.4 µM; UHRF1 binding to methylated oligo; E3 ubiquitin-protein ligase UHRF1 (Homo sapiens), Q96T88; actives 0.75% (n = 370,000); in the data active = inhibition above about 21%;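 note: UHRF1 SRA domain binding a hemimethylated CpG hairpin DNA probe; 0% = median of test compound wells and 100% = reference inhibitor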
# Target sequence (Q96T88 whole entry, looked up, the tested form may be a part): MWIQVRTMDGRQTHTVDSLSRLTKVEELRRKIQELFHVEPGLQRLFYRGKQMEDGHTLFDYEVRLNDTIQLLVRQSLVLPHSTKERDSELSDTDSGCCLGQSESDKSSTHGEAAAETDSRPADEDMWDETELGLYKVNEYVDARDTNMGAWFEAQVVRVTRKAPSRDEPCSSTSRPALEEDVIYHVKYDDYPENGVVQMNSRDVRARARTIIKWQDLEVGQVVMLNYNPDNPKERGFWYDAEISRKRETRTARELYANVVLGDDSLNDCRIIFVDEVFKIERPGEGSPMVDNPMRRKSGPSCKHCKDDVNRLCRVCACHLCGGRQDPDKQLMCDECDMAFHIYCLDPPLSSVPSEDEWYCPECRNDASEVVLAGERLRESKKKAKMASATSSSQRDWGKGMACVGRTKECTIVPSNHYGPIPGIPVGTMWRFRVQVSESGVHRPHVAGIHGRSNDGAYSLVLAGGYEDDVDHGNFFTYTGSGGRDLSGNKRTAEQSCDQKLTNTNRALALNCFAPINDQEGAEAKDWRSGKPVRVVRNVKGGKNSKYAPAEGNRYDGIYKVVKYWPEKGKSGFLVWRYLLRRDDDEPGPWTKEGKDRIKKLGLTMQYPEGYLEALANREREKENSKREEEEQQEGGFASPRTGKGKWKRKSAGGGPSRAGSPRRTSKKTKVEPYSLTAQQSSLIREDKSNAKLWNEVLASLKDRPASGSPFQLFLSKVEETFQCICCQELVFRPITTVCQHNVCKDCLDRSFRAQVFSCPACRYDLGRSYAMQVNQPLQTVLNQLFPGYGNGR
# TDP2 absorb = human TDP2 enzyme inhibitors, primary screen, biochemical, epi absorbance, recombinant enzyme; inhibition, % at 12.8 µM; AID 720702, 2013; actives 0.34% (n = 370,000); T5PNP hydrolysis, p-nitrophenol absorbance 415 nm;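 active = inhibition above the mean of all tested compounds plus 3 SD, set per campaign, cut at about 25% in these data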;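 note: 0% = DMSO with enzyme and 100% = buffer with substrate but no TDP2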
#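 System – recombinant human TDP2 · Amount – 120 nM TDP2 per well · Buffer or medium – Mg2+-containing Tris-HCl buffer, pH 7.5 · Reagent – T5PNP substrate, 5 mM · Dosing – 12.8 µM single point, 1% DMSO · Incubation – 2 h at 37 °C · Measured by – epi absorbance · Read-out basis – percent inhibition · Benchmarks – high control without enzyme, low control DMSO plus TDP2 · Repeats – singlicate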
# NSD2 HMT inh = NSD2 histone methyltransferase inhibitors, primary screen, biochemical, AlphaScreen, single concentration, set 2. Histone-lysine N-methyltransferase NSD2 (Homo sapiens), O96028. actives 0.54% (n = 310,000). NSD2 peptide methylation, 120 min. AID 743445, 2014. inhibition, % at 12.5 µM; in the data active = inhibition above about 50%
# CASP6 VEID inh = human caspase-6 inhibitors, primary screen, biochemical, VEID-R110 fluorescence, single point, set 2; P55212; purified caspase-6, Z-VEID-R110 cleavage fluorescence; inhibition, % at 12.5 µM; actives 0.53% (n = 350,000); AID 686996, 2013;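 active = mean inhibition across replicates at least about 35%, with every replicate also reaching that limit, limit read from the data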;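 note: 0% = median of neutral control wells and 100% = no fluorescence left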
# LEDGF integ inh = blockers of LEDGF/p75-dependent integrase strand transfer – biochemical, TR-FRET, high throughput, primary screen; actives 0.64% (n = 370,000); inhibition, % at 3.7 µM; HIV-1 integrase (with human LEDGF/p75); TR-FRET IN-LEDGF/p75 DNA integration, Eu/Cy5;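 active = inhibition above the screen-wide mean plus 3 SD, cut at about 13% in these data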;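 note: signal is the Cy5 over europium emission ratio at 671 and 618 nm; 0% = plate median of compound wells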
# * hit, by the source's call; . = no result shown.
SMILES,MBD2 inh,UHRF1 MBD2 ctr,TDP2 absorb,NSD2 HMT inh,CASP6 VEID inh,LEDGF integ inh
C[C@H](CO)N1C[C@H](C)[C@H](CN(C)S(=O)(=O)c2ccccc2)Oc2c(NC(=O)c3ccncc3)cccc2C1=O,.,.,.,.,-0.6,.
CN(Cc1cnn(C)c1)C(=O)c1cc(COc2c(F)cccc2F)on1,-4.3,-2.2,6.1,0.7,1.4,1.8
CC(C)Cc1ccc(CN2C(C)C(=O)N(Cc3cn(Cc4ccco4)nn3)CCS2(=O)=O)cc1 (stereo not drawn),3.7,-3.0,-10.5,.,45.6*,7.8
CN(Cc1ccccc1)C(=O)C1CCN(S(=O)(=O)c2ccc3nc4c(c(C(=O)O)c3c2)CCCC4)CC1,2.2,1.1,4.3,5.7,61.6*,4.6
CCOC(=O)CN1C(=O)S/C(=C\c2ccc(-c3ccc(C(=O)O)c(Cl)c3)o2)C1=O,4.5,14.3,2.0,37.4,48.9*,3.0
Cc1ccc(-n2ncc3c(=O)n(CC(=O)OCc4ccccc4)cnc32)cc1,-8.0,-0.2,3.8,1.3,.,0.1
O=C(O)CN1C(=O)/C(=C\c2cc(Br)ccc2OCc2ccccc2Cl)SC1=S,-0.5,-1.6,1.6,5.8,75.6*,4.4
CNC(=O)c1cccc2cccc(Sc3ccccc3C(=O)O)c12,-3.1,29.0*,3.6,-2.1,-0.7,-0.4
C/C=C/c1ccc2c(c1)O[C@H](CN(C)C(=O)NC1CCCCC1)[C@@H](C)CN([C@@H](C)CO)S2(=O)=O,.,.,.,.,1.7,.
Cc1cc(C)c(S(=O)(=O)N2CCCOC2CNC(=O)C(=O)NCc2cccnc2)c(C)c1 (stereo not drawn),-2.9,-0.6,-0.3,-0.4,-0.2,-6.4
C=CCN(CC=C)Cc1cc(=O)oc2ccc3ccccc3c12,4.1,-4.0,-0.8,.,2.4,3.9
Cc1ccc(Cc2c(-c3ccco3)nc3c(C)cc(Br)cn23)cc1,1.4,20.9*,3.0,.,22.6,0.1
CCCC(=O)N1CC2(C1)CN(C(=O)C1CCOCC1)[C@H](CO)c1[nH]c3cc(OC)ccc3c12,.,.,.,.,3.6,.
O=C(Nc1cccc(F)c1)N1CC(=O)N2[C@H](CO)[C@@H](c3ccc(C#CC4CC4)cc3)[C@@H]2C1,.,.,.,.,-0.3,.
C[C@@H]1CN([C@@H](C)CO)C(=O)c2cccc(NC(=O)c3ccc(-c4nccs4)cc3)c2O[C@@H]1CN(C)C(=O)Nc1ccc2c(c1)OCO2,.,.,.,.,-1.6,.
CCc1ccc(NC(=O)CSc2nc3c(c(=O)n(C)c(=O)n3C)n2C)cc1,-0.8,-1.7,1.3,.,-1.8,-3.9
CON1C(=O)C(=O)N(OC)C2CCCCC21 (stereo not drawn),7.0,0.0,-1.7,-3.6,.,-3.7
Cc1ccc(CCNC(=O)C2CCN(S(=O)(=O)c3ccc4nc5c(c(C(=O)O)c4c3)CCCC5)CC2)cc1,-2.9,1.3,-12.7,-1.2,62.1*,0.1
Cc1nc(SC(C)C(=O)c2c(N)n(C)c(=O)n(C)c2=O)c2c(C)c(C)sc2n1 (stereo not drawn),-2.0,1.6,-3.3,-1.1,49.4*,1.7
CCS(=O)(=O)N1CC2(C1)[C@H](c1ccccc1)[C@H](CO)N2CC1CCCC1,.,.,.,.,-0.9,.
Cc1ccc(C(=O)Nc2ccc(C(=O)O)cc2NC(=O)c2ccc(C)cc2)cc1,2.3,-0.5,-8.3,0.1,1.0,26.7*
CC(=O)N(C)C1=C(N2CCOCC2)C(=O)c2ccccc2C1=O,.,.,.,97.6*,.,.
COc1cccc(CN2CCc3[nH]c(=S)[nH]c(=O)c3C2)c1,2.3,-2.4,11.1,1.6,41.0*,-0.8
C[C@H]1CCCCO[C@H](CN(C)S(=O)(=O)c2ccccc2)[C@@H](C)CN([C@@H](C)CO)C(=O)c2cc(N(C)C)ccc2O1,.,.,.,.,-0.4,.
